# ChEMBL document CHEMBL1687848, “In vitro effect of qnrA1, qnrB1, and qnrS1 genes on fluoroquinolone activity against isogenic Escherichia coli isolates with mutations in gyrA and parC” (2011)
# What was measured:
# Type in all cases: functional
# Escherichia coli [1] = assay: Antibacterial activity against qnrB gene expressing Escherichia coli ATCC 25922 harboring ParC S80R mutant and pBK-QnrB1 by broth microdilution method
# Escherichia coli [2] = assay: Antibacterial activity against qnrA gene expressing Escherichia coli ATCC 25922 harboring ParC S80R mutant and pBK-QnrA1 by broth microdilution method
# Escherichia coli [3] = assay: Antibacterial activity against Escherichia coli ATCC 25922 expressing qnrA gene and pBK-QnrA1 assessed as resistant colonies recovered one step below mutant prevention concentration
# Summary of the method: (§1)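 Resistant colonies recovered from Mueller-Hinton plates one concentration step below the MPC for each fluoroquinolone were retested for MIC. Mutants taken from plated concentrations closest to the MPC had the QRDRs of gyrA and parC analysed.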
# Escherichia coli [4] = assay: Antibacterial activity against Escherichia coli ATCC 25922 expressing qnrB gene and pBK-QnrB1 assessed as mutant prevention concentration
# Escherichia coli [5] = assay: Ratio of mutant prevention concentration to MIC for qnrA gene expressing Escherichia coli ATCC 25922 harboring GyrA S83L mutant and pBK-QnrA1
# Summary of the method: (§2)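 MIC: broth microdilution per CLSI, in duplicate. The ratio is MPC over MIC. Strains are E. coli ATCC 25922 or its GyrA Ser83Leu gene-replacement mutant, with qnr genes on pBK-CMV introduced by electroporation.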
# Escherichia coli [6] = assay: Ratio of mutant prevention concentration to MIC for Escherichia coli ATCC 25922 expressing qnrB gene and pBK-QnrB1; summary of the method: as §2
# Escherichia coli [7] = assay: Ratio of mutant prevention concentration to MIC for Escherichia coli ATCC 25922; summary of the method: as §2
# Escherichia coli [8] = assay: Antibacterial activity against qnrA gene expressing Escherichia coli ATCC 25922 harboring GyrA S83L mutant and pBK-QnrA1 assessed as mutant prevention concentration
# Escherichia coli [9] = assay: Antibacterial activity against Escherichia coli ATCC 25922 assessed as resistant colonies recovered one step below mutant prevention concentration; summary of the method: as §1
# Escherichia coli [10] = assay: Antibacterial activity against Escherichia coli ATCC 25922 harboring GyrA S83L mutant assessed as earliest time required to resistant colonies visible one step below mutant prevention concentration
# Escherichia coli [11] = assay: Antibacterial activity against Escherichia coli ATCC 25922 harboring GyrA S83L mutant assessed as mutant prevention concentration
# Escherichia coli [12] = assay: Ratio of mutant prevention concentration to MIC for qnrS gene expressing Escherichia coli ATCC 25922 harboring GyrA S83L mutant and pBK-QnrS1; summary of the method: as §2
# Escherichia coli [13] = assay: Antibacterial activity against Escherichia coli ATCC 25922 harboring GyrA S83L mutant by broth microdilution method
# Escherichia coli [14] = assay: Antibacterial activity against qnrB gene expressing Escherichia coli ATCC 25922 harboring GyrA S83L mutant and pBK-QnrB1 by broth microdilution method
# Escherichia coli [15] = assay: Antibacterial activity against qnrB gene expressing Escherichia coli ATCC 25922 harboring GyrA S83L mutant and pBK-QnrB1 assessed as earliest time required to resistant colonies visible one step below mutant prevention concentration
# Escherichia coli [16] = assay: Antibacterial activity against Escherichia coli ATCC 25922 harboring GyrA S83L mutant and ParC S80R mutant by broth microdilution method
# Escherichia coli [17] = assay: Antibacterial activity against qnrA gene expressing Escherichia coli ATCC 25922 harboring ParC S80R mutant, ParC S80R mutant and pBK-QnrA1 by broth microdilution method
# Escherichia coli [18] = assay: Antibacterial activity against qnrA gene expressing Escherichia coli ATCC 25922 harboring GyrA S83L mutant and pBK-QnrA1 assessed as resistant colonies recovered one step below mutant prevention concentration; summary of the method: as §1
# Escherichia coli [19] = assay: Antibacterial activity against Escherichia coli ATCC 25922 harboring GyrA S83L mutant assessed as resistant colonies recovered one step below mutant prevention concentration; summary of the method: as §1
# Escherichia coli [20] = assay: Antibacterial activity against Escherichia coli ATCC 25922 expressing qnrA gene and pBK-QnrA1 assessed as earliest time required to resistant colonies visible one step below mutant prevention concentration
# Escherichia coli [21] = assay: Antibacterial activity against qnrA gene expressing Escherichia coli ATCC 25922 harboring GyrA S83L mutant and pBK-QnrA1 by broth microdilution method
# Escherichia coli [22] = assay: Antibacterial activity against Escherichia coli ATCC 25922 expressing qnrB gene and pBK-QnrB1 assessed as earliest time required to resistant colonies visible one step below mutant prevention concentration
# Escherichia coli [23] = assay: Antibacterial activity against Escherichia coli ATCC 25922 expressing qnrB gene and pBK-QnrB1 assessed as resistant colonies recovered one step below mutant prevention concentration; summary of the method: as §1
# Escherichia coli [24] = assay: Antibacterial activity against qnrS gene expressing Escherichia coli ATCC 25922 harboring GyrA S83L mutant and pBK-QnrS1 assessed as earliest time required to resistant colonies visible one step below mutant prevention concentration
# Escherichia coli [25] = assay: Antibacterial activity against Escherichia coli ATCC 25922 expressing qnrA gene and pBK-QnrA1 by broth microdilution method
# Escherichia coli [26] = assay: Antibacterial activity against Escherichia coli ATCC 25922 expressing qnrA gene and pBK-QnrA1 assessed as mutant prevention concentration
# Escherichia coli [27] = assay: Ratio of mutant prevention concentration to MIC for qnrB gene expressing Escherichia coli ATCC 25922 harboring GyrA S83L mutant and pBK-QnrB1; summary of the method: as §2
# Escherichia coli [28] = assay: Antibacterial activity against Escherichia coli ATCC 25922 harboring ParC S80R mutant by broth microdilution method
# Escherichia coli [29] = assay: Antibacterial activity against qnrS gene expressing Escherichia coli ATCC 25922 harboring GyrA S83L mutant and pBK-QnrS1 by broth microdilution method
# Escherichia coli [30] = assay: Antibacterial activity against Escherichia coli ATCC 25922 expressing qnrS gene and pBK-QnrS1 assessed as mutant prevention concentration
# Escherichia coli [31] = assay: Antibacterial activity against qnrB gene expressing Escherichia coli ATCC 25922 harboring ParC S80R mutant, ParC S80R mutant and pBK-QnrB1 by broth microdilution method
# Escherichia coli [32] = assay: Antibacterial activity against qnrS gene expressing Escherichia coli ATCC 25922 harboring ParC S80R mutant, ParC S80R mutant and pBK-QnrS1 by broth microdilution method
# Escherichia coli [33] = assay: Antibacterial activity against qnrB gene expressing Escherichia coli ATCC 25922 harboring GyrA S83L mutant and pBK-QnrB1 assessed as mutant prevention concentration
# Escherichia coli [34] = assay: Antibacterial activity against qnrA gene expressing Escherichia coli ATCC 25922 harboring GyrA S83L mutant and pBK-QnrA1 assessed as earliest time required to resistant colonies visible one step below mutant prevention concentration
# Escherichia coli [35] = assay: Antibacterial activity against Escherichia coli ATCC 25922 expressing qnrS gene and pBK-QnrS1 assessed as resistant colonies recovered one step below mutant prevention concentration; summary of the method: as §1
# Escherichia coli [36] = assay: Antibacterial activity against qnrS gene expressing Escherichia coli ATCC 25922 harboring GyrA S83L mutant and pBK-QnrS1 assessed as mutant prevention concentration
compound,measurement,setting,value
CCn1cc(C(=O)O)c(=O)c2cc(F)c(N3CCNCC3)cc21 [NORFLOXACIN],MBC,Escherichia coli [1],0.5 µg/mL
same,MIC,Escherichia coli [1],0.5 µg/mL
same,MBC,Escherichia coli [2],2 µg/mL
same,MIC,Escherichia coli [2],0.5 µg/mL
same,MIC,Escherichia coli [3],1 µg/mL
same,Activity,Escherichia coli [4],8 µg/mL
same,Ratio,Escherichia coli [5],16
same,Ratio,Escherichia coli [6],32
same,Ratio,Escherichia coli [7],266.7
same,Activity,Escherichia coli [8],16 µg/mL
same,MIC,Escherichia coli [9],0.25 µg/mL
same,Time,Escherichia coli [10],24 h
same,Activity,Escherichia coli [11],8 µg/mL
same,Ratio,Escherichia coli [12],16
same,MBC,Escherichia coli [13],0.5 µg/mL
same,MIC,Escherichia coli [13],0.125 µg/mL
same,MBC,Escherichia coli [14],1 µg/mL
same,MIC,Escherichia coli [14],1 µg/mL
same,Time,Escherichia coli [15],24 h
same,MBC,Escherichia coli [16],2 µg/mL
same,MIC,Escherichia coli [16],2 µg/mL
same,MBC,Escherichia coli [17],64 µg/mL
same,MIC,Escherichia coli [17],8 µg/mL
same,MIC,Escherichia coli [18],8 µg/mL
same,MIC,Escherichia coli [19],2 µg/mL
same,Time,Escherichia coli [20],24 h
same,MBC,Escherichia coli [21],2 µg/mL
same,MIC,Escherichia coli [21],2 µg/mL
same,Time,Escherichia coli [22],48 h
same,MIC,Escherichia coli [23],0.5 µg/mL
same,Time,Escherichia coli [24],24 h
same,MBC,Escherichia coli [25],1 µg/mL
same,MIC,Escherichia coli [25],0.5 µg/mL
same,Activity,Escherichia coli [26],8 µg/mL
same,Ratio,Escherichia coli [27],16
same,MBC,Escherichia coli [28],0.03 µg/mL
same,MIC,Escherichia coli [28],0.03 µg/mL
same,MBC,Escherichia coli [29],4 µg/mL
same,MIC,Escherichia coli [29],2 µg/mL
same,Activity,Escherichia coli [30],8 µg/mL
same,MBC,Escherichia coli [31],4 µg/mL
same,MIC,Escherichia coli [31],4 µg/mL
same,MBC,Escherichia coli [32],16 µg/mL
same,MIC,Escherichia coli [32],8 µg/mL
same,Activity,Escherichia coli [33],16 µg/mL
same,Time,Escherichia coli [34],24 h
same,MIC,Escherichia coli [35],1 µg/mL
same,Activity,Escherichia coli [36],32 µg/mL
